# Bioassay records as filed in PubChem BioAssay.
# XiGFP reactiv: reactivates the inactive X chromosome in mouse fibroblasts | XiGFP mouse fibroblasts, % GFP-positive cells imaging, 3 d; cells co-treated with 5-aza-dC sensitizer; scaled so ellipticine positive control = 100% | activation, % at 7.58 µM | 0.055% of 360,000 active;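 active = mean normalized replicate activation at least 10% and every replicate at or above 10%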;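 also: 0% = median of on-plate neutral control wells and 100% = ellipticine 6 µM median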
#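 System: 68-5-11 XiGFP fibroblast line; Timing: 3 days compound exposure; Compound dosing: one concentration, pinned; Benchmarks: positive control ellipticine, 6 µM final; Buffer or medium: DMEM containing 5-aza-dC.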
# CSN inh: CSN deneddylation inhibition | Q92905 | Purified CSN, SCF-Nedd8-OG deneddylation, fluorescence polarization | 0.38% of 360,000 active | inhibition, % at 12.5 µM;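 active = pattern-corrected inhibition above about 35%, with an unprinted fluorescence ratio check between 0.5 and 1.5, limit read from the data, passing the limit was not always enough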;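 also: 0% = enzyme with substrate and 100% = substrate without enzyme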
# Target sequence (Q92905 whole entry, looked up, one chain of several): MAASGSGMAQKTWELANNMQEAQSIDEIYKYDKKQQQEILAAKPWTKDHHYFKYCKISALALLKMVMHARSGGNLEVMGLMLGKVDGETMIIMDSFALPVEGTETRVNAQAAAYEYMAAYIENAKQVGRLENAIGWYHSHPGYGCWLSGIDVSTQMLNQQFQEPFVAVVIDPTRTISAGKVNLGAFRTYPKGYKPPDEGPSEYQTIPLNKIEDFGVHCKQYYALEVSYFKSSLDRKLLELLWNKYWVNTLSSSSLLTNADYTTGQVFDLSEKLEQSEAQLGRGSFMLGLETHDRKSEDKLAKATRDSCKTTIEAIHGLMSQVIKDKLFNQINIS
#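 test system = HEK293T-derived human Csn5 enzyme | amount = 0.24 nM Csn5 enzyme, final concentration | medium = Tris/NaCl/DTT buffer, pH 7.5 | schedule = 90 min reaction at room temperature | signal = FP | evaluation = inhibition of Csn5 cleavage, % | compound dosing = single dose of 12.5 µM compound with 0.25% DMSO | probe or stimulus = 10 nM SCFSkp2-Nedd8OG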
# HNF4A DNA FP: change in binding of human HNF4 alpha to DNA; HNF4a-FITC DNA binding, fluorescence polarization, 1 h; activity change, % at 10 µM; 0.3% of 360,000 active; in the data active = activity change above about 30%, passing the limit was not always enough
# Rpn11 inh: Rpn11 (human) deubiquitinase inhibition; O00487; human 26S proteasome, Ub4-pepOG fluorescence polarization; 20S core pre-blocked with epoxomicin; inhibition, % at 20 µM; 0.59% of 360,000 active; AID 588493;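 active = inhibition at 20 µM, scaled to each plate's controls, above about 33%, limit read from the data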
# Target sequence (O00487 whole entry, looked up): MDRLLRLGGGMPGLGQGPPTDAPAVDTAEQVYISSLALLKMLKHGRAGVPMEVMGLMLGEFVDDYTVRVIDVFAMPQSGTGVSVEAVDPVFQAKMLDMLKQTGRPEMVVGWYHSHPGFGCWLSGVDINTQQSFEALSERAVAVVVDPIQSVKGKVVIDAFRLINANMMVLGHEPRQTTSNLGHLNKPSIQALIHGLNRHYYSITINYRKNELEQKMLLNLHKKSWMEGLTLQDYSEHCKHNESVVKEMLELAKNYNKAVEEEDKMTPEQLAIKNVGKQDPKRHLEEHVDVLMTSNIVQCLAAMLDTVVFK
# aDG glyco up: alpha-DG glycosylation activation | activation, % at 10 µM | AID 624168 | Pro5-aDG cells, alpha-DG glycosylation AlphaScreen (IIH6); 0% Pro5, 100% B10-LARGE cell signal | 0.22% of 360,000 active;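 active = activation of at least 8% versus controls, or a plate z-score of at least 8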;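 also: Pro5 are CHO cells carrying HIG-tagged alpha-DG that lacks glycosylation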
# TPT1 inh: blocks Candida albicans tRNA 2'-phosphotransferase; inhibition, % at 5 µM; 0.81% of 300,000 active; recombinant caTPT1, FP RNA substrate dephosphorylation;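 active = inhibition above the mean of all tested compounds plus 3 SD, set per screening campaign, cut at about 24% in these data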;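 also: plate controls were DMSO alone for no effect and ferristatin control at 100 nM for full effect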
# Rpn11 inh conf: confirmation of human proteasome Rpn11 inhibitors; shares compounds with Rpn11 inh; purified human 26S proteasome, Ub4-pepOG fluorescence polarization; proteasome pretreated with epoxomicin; inhibition, % at 20 µM; 29% of 1,900 active
# MMP-2 inh: blocks human MMP-2, flagging nonselective RPN11 hits; AID 602330; inhibition, % at 20 µM; 4% of 1,900 active; shares compounds with Rpn11 inh; recombinant MMP-2, FRET peptide cleavage fluorescence;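 also: human MMP-2 activated beforehand with APMA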
# Thrombin FP: thrombin (bovine) inhibition counter-screen; inhibition, % at 20 µM; bovine thrombin cleavage of Ub4-pepOG, fluorescence polarization; shares compounds with Rpn11 inh; AID 602333; 13% of 1,900 active;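 active = mean inhibition at least 40% at 20 µM, or signal 3 deviations below plate average, so some actives read negative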;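 also: plate controls were thrombin with DMSO for no effect and buffer wells lacking thrombin for full effect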
# * hit, by the source's call; nt = no result shown; + = active, no number. In the library only some 1.3% were active in any assay of this set; here they are far more common. Rule as the data show it, unless noted: active = inhibition above about 40%; inactive = the rest.
SMILES,XiGFP reactiv,CSN inh,HNF4A DNA FP,Rpn11 inh,aDG glyco up,TPT1 inh,Rpn11 inh conf,MMP-2 inh,Thrombin FP
C=CCNc1nc(-c2cccs2)c(CC(=O)O)s1,0,3,9,-12,0,6,nt,nt,nt
C[C@@H]1CN([C@H](C)CO)C(=O)c2cc(NC(=O)Nc3cccc4ccccc34)ccc2O[C@@H](C)CCCCO[C@@H]1CN(C)Cc1ccc2c(c1)OCO2,0,nt,nt,nt,nt,nt,nt,nt,nt
CCCNC(=O)Nc1ccc2c(c1)C(=O)N(C)C[C@@H](OC)[C@@H](C)CN(CC1CCCC1)[C@H](C)CO2,0,nt,nt,nt,nt,nt,nt,nt,nt
COc1ccc2c(c1)Cc1sc(NC(=O)c3ccco3)nc1-2,nt,24,1,152*,0,-4,-5,-31,-9
CCc1cccc(NC(=O)CCc2nc3sc4c(c3c(=O)[nH]2)CCCC4)c1,0,9,7,47*,0,14,37,-27,45*
C[C@@H]1CCCCO[C@H](CN(C)C(=O)Nc2ccccc2)[C@H](C)CN([C@H](C)CO)C(=O)c2cc(NC(=O)Nc3ccc(C(F)(F)F)cc3)ccc2O1,0,nt,nt,nt,nt,nt,nt,nt,nt
Cc1cc(NC(=O)CN2C(=O)/C(=C/c3cccc(Br)c3)SC2=S)no1,0,-7,17,45*,0,4,13,-73,-47
C[C@H]1CCCCO[C@@H](CN(C)C(=O)Cc2ccccc2)[C@@H](C)CN([C@@H](C)CO)C(=O)c2cc(NC(=O)CCC(F)(F)F)ccc2O1,0,nt,nt,nt,nt,nt,nt,nt,nt
Cc1nc2sc(-c3ccccc3)cc2c(=O)[nH]1,nt,-1,14,48*,0,7,10,-24,-1
CC1(C)NC(=O)N(CC(O)COc2cc3ccccc3cc2C(=O)N2CCCCC2)C1=O (stereo unspecified),nt,1,0,67*,0,-2,-29,-18,-13
COc1ccc(/C=C2\N=C(C(C)(C)C)OC2=O)c(OC)c1,0,-1,-1,0,0,1,nt,nt,nt
Cc1noc(C)c1NC(=O)N(C)C[C@H]1Oc2ccc(NS(=O)(=O)c3ccc(F)cc3)cc2C(=O)N([C@H](C)CO)C[C@@H]1C,0,0,7,60*,0,nt,-4,-7,5
CCCC#Cc1ccc2c(c1)O[C@@H](CN(C)C(=O)CC1CC1)[C@H](C)CN([C@@H](C)CO)S2(=O)=O,0,nt,nt,nt,nt,nt,nt,nt,nt
CC(=O)N[C@@H]1CC[C@H](CCNC(=O)C2CC2)O[C@H]1CO,0,nt,nt,nt,nt,nt,nt,nt,nt
O=C1N[C@H](c2ccccc2)COCc2cn(nn2)CC[C@H](Cc2ccc(C(F)(F)F)cc2)C(=O)N[C@H](c2ccccc2)COCc2cn(nn2)CC[C@@H]1Cc1ccc(C(F)(F)F)cc1,0,nt,nt,nt,nt,nt,nt,nt,nt
CCOC(=O)Cn1c(=NC(=O)c2ccc([N+](=O)[O-])s2)sc2ccccc21,18*,-3,26,44*,0,2,-5,-39,-75
COc1ccccc1N1CCN(Cc2ccc(O)c3ncccc23)CC1,nt,-1,-1,8,-1,-3,nt,nt,nt
COc1ccc(-c2cnc3c(c2)C(=O)N([C@H](C)CO)C[C@H](C)[C@@H](CN(C)Cc2cccnc2)O3)cc1,0,nt,nt,nt,nt,nt,nt,nt,nt
COc1ccc2ccccc2c1/C=N/NC(=S)NCCN1CCOCC1,0,-2,5,6,0,2,nt,nt,nt
COC(=O)c1ccc(/C=C/C(=O)c2ccc(OC)c(OC)c2)cc1,nt,11,0,-3,2,-1,nt,nt,nt
O=C(OCC(=O)N1CCCC1)c1ccc(S(=O)(=O)N2CCOCC2)cc1,0,1,4,0,0,3,nt,nt,nt
C[C@@H]1CN([C@@H](C)CO)C(=O)Cc2cc(NC(=O)CCN3CCOCC3)ccc2O[C@H]1CN(C)Cc1ccncc1,-1,nt,nt,nt,nt,nt,nt,nt,nt
COc1ccc(Cn2nnnc2C(c2cc(OC)ccc2OC)N2CCC(C(N)=O)CC2)cc1 (stereo unspecified),nt,6,12,125*,0,-1,-10,2,-11
Cc1nc2c(sc3nc(N4CCOCC4)c4c(c32)CC(C)(C)OC4)c(-c2ccc(Cl)cc2)c1C(=O)O,0,5,15,57*,0,17,10,-30,1
COc1ccc(Cn2c(-c3ccco3)nc3c(c(=O)c4ccccc4n3C)c2=O)cc1,0,26,-2,+,0,-3,31,20,42*
SMILES,XiGFP reactiv,CSN inh,HNF4A DNA FP,Rpn11 inh,aDG glyco up,TPT1 inh,Rpn11 inh conf,MMP-2 inh,Thrombin FP
O=C(Nc1cccc(F)c1)N1CCCCN2[C@H](C1)[C@@H](c1ccc(-c3ccccc3F)cc1)[C@@H]2CO,1,nt,nt,nt,nt,nt,nt,nt,nt
CCc1cccc(CC)c1NC(=O)CN1CC(C)SC1=NC1CCCCC1 (stereo unspecified),nt,-2,5,61*,1,-18,-13,-7,-4
C[C@H]1CN([C@@H](C)CO)C(=O)c2cc(NC(=O)CCN3CCOCC3)ccc2O[C@H]1CN(C)Cc1ccc(Oc2ccccc2)cc1,-1,nt,nt,nt,nt,nt,nt,nt,nt
CCN1/C(=C\C=C2\C(=O)N(c3ccccc3)C(=S)N2C)Sc2ccccc21,0,3,8,48*,0,nt,-2,0,-5
N#CC1=C(N)Oc2cc(N)ccc2C1c1cc(Br)cs1 (stereo unspecified),1,20,17,73*,0,nt,1,18,27
CCOC(=O)c1csc(COc2ccc(OC)cc2)n1,0,0,1,1,0,-1,nt,nt,nt
CSc1nc2nccc(-c3ccc(-c4ccccc4)cc3)n2n1,nt,22,1,60*,0,1,1,32,-6
CC(=O)NCC(=O)NC1CCCc2c1cnn2-c1ccc(C(C)(C)C)cc1 (stereo unspecified),0,1,2,-1,0,-3,nt,nt,nt
Cc1cccc(OCC(=O)NNC(=O)c2cc(S(=O)(=O)N(C)C)ccc2N2CCCC2)c1,0,0,1,42*,0,nt,34,-11,-4
O=C(NCc1ccccn1)[C@@H]1[C@@H](CO)[C@@H]2Cn3c(cccc3=O)[C@H]1N2CC1CCCC1,0,nt,nt,nt,nt,nt,nt,nt,nt
CN1C(=O)c2cc(NC(=O)C3CCOCC3)ccc2OC[C@H]2O[C@H](CC(=O)NCc3ccc4c(c3)OCO4)CC[C@H]21,0,nt,nt,nt,nt,nt,nt,nt,nt
COc1cc(Cl)c(C)cc1NC(=O)CSc1sc2c(O)cc(=O)[nH]c2c1C#N,0,22,-27,40*,0,8,-5,2,-22
Cc1ccc(-c2cnc3c(c2)C(=O)N([C@@H](C)CO)C[C@H](C)[C@@H](CN(C)CC2CCOCC2)O3)cc1,0,nt,nt,nt,nt,nt,nt,nt,nt
CCCC(C)C(=O)Nc1ccc(Cl)cn1 (stereo unspecified),nt,5,2,33*,0,-2,-4,-53,-6
